From ChEMBL document CHEMBL1138189 (J Med Chem, 2006) come the findings set out here.

The target of one assay is T1, Adenosine receptor A3 (Homo sapiens, UniProt P0DMS8).
T1 sequence (P0DMS8 whole entry): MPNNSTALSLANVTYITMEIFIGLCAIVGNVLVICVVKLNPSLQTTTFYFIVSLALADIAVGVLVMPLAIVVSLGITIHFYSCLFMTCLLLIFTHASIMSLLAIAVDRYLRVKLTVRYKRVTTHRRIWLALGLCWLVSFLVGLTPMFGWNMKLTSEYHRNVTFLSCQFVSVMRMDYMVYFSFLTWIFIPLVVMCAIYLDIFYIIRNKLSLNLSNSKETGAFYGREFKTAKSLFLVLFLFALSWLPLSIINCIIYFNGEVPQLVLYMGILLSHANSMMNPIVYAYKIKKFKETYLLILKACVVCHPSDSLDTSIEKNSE
Kind of assay: Displacement of [3H]MRE3008-F20 from human adenosine A3 receptor expressed in HEK293 cells. Format: cell-based. The procedure, abridged: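 Assays ran in duplicate with 1 nM [3H]MRE3008-F20 on human A3 receptor membranes in 50 mM Tris HCl, 10 mM MgCl2, pH 7.4, at 6-8 ligand concentrations, for 120 min at 4 °C. Bound label was separated by GF/B filtration and counted. Means ± SEM.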

In assay [1] the target is T2, Adenosine receptor A2b (Homo sapiens) (UniProt P29275).
T2 sequence (whole entry): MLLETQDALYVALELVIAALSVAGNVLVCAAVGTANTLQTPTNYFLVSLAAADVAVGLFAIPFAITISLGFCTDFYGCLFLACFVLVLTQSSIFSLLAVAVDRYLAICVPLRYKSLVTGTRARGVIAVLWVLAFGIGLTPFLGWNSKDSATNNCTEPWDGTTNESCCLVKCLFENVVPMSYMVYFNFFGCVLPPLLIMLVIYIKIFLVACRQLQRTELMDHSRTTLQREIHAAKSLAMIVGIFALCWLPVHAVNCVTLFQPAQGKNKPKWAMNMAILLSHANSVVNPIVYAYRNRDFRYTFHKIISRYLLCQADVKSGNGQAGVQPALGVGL
Description: Inhibition of NECA-stimulated cAMP accumulation in CHO cells expressing human adenosine A2B receptor at 1 uM. The format is functional, cell-based.

The target in assay [2] is T3, Adenosine receptor A1 (Homo sapiens) (UniProt P30542).
T3 sequence (whole entry): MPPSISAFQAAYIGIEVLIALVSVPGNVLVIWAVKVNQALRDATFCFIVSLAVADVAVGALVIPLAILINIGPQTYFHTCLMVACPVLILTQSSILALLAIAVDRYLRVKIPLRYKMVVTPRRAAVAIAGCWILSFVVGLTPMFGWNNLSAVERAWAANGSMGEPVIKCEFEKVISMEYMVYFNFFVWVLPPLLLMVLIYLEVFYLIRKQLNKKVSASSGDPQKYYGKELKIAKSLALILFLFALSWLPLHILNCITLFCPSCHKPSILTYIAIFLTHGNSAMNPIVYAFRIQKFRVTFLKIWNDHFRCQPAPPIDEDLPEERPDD
Description: Inhibition of [3H]DPCPX binding to human adenosine A1 receptor expressed in CHO cells at 1 uM. The format is cell-based. A digest of the protocol:
(§1)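 CHO membranes bearing recombinant human A1 receptor, in 50 mM Tris HCl pH 7.4, incubated 120 min at 25 °C with 1 nM [3H]DPCPX and 6-8 test concentrations. CHA defined nonspecific binding. Bound and free label were separated on GF/B glass-fiber filters and counted. […] Means ± SEM.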

Another assay addresses Adenosine receptor A2a (Homo sapiens, UniProt P29274). Kind of assay: Displacement of [3H]ZM-241385 from human adenosine A2A receptor expressed in HEK293 cells. Format: cell-based. A digest of the protocol: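 Human A2A receptor membranes in 50 mM Tris HCl, 10 mM MgCl2, pH 7.4, competed against [3H]-ZM241385 at 6-8 test concentrations for 60 min at 25 °C. NECA defined nonspecific binding. Bound label was collected on glass-fiber filters by filtration and counted. Means ± SEM.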
(Loss of bound radioactivity is the signal in a displacement assay; it reports binding, not function.)

A further assay has as its target T4, Adenosine receptor A2b (Homo sapiens, UniProt P29275).
T4 sequence (P29275 whole entry): T2 sequence (whole entry)
Kind of assay: Inhibition of NECA-stimulated cAMP accumulation in CHO cells expressing human adenosine A2B receptor. The format is functional, cell-based. A digest of the protocol: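 Trypsinized A2B-transfected CHO cells (1 × 10⁶ per assay) were preincubated 10 min at 37 °C in pH 7.4 salt buffer with 2 IU/mL adenosine deaminase and Ro 20-1724, then stimulated with 100 nM NECA plus antagonist. Stopped with cold 6% TCA, ether-extracted, and cAMP measured by [3H]cAMP competition with adrenal binding protein. IC50 derived.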
A general note: Changes in cAMP serve as a functional read-out for many G protein-coupled receptors.

Assay [3] concerns the target Adenosine receptors; A2a & A3 (Homo sapiens) (UniProt P0DMS8+P29274). Kind of assay: Selectivity for human adenosine A3 over human adenosine A2A receptor. The format is protein assay.
Assay [4] deals with Adenosine receptors; A1 & A3 (Homo sapiens) (UniProt P30542+P0DMS8). Description: Selectivity for human adenosine A3 over human adenosine A1 receptor. Format: protein assay.
Another assay deals with T5, Adenosine receptor A1 (Homo sapiens, UniProt P30542).
T5 sequence (P30542 whole entry): T3 sequence (whole entry)
Description: Displacement of [3H]DPCPX from human adenosine A1 receptor expressed in CHO cells. The format is cell-based. The procedure, abridged: as §1

Each structure is given as a SMILES string. pIC50, pKi: −log10 of the molar value. Several values for one entry are separate records, joined by “and”; a condition that tells them apart may be missing. Equal values may be shown once. A value given as a limit tells only on which side of the number the result lay.

Adenosine receptors; A2a & A3 (Homo sapiens), sequence (P29274 whole entry, looked up, one chain of several): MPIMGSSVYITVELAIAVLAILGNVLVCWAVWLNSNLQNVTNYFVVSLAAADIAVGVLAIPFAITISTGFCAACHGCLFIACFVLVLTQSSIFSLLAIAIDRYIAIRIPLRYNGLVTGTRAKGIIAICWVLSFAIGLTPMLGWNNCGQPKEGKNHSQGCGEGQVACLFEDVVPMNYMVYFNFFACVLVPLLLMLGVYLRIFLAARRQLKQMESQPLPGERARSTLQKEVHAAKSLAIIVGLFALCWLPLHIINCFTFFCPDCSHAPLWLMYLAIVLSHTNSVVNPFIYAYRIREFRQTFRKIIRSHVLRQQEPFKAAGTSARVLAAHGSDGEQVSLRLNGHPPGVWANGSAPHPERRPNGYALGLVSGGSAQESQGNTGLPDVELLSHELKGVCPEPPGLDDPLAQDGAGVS
Adenosine receptor A2a, sequence (P29274 whole entry): as the sequence (P29274 whole entry, looked up, one chain of several) above

As for `Cc1sccc1NC(=O)Nc1nc2nn(C)cc2c2nc(-c3ccco3)nn12`, the values for the pKi on Adenosine receptor A3, at Adenosine receptor A2a and on Adenosine receptor A1 were 8.46, 6.39 and below 6.00, respectively. The inhibition in assay [1] was determined as 31%; in assay [2], 24%. For the same molecule, the pIC50 on Adenosine receptor A2b was below 6.00. The Ratio Ki was 117 in assay [3] and above 286 in assay [4].

As to `Cn1cc2c(nc(NC(=O)Nc3ccccn3)n3nc(-c4ccco4)nc23)n1` [listing 1 of 3 here], the negative logarithm of the Ki (pKi) on Adenosine receptor A3 is 9.46; on Adenosine receptor A2a, 6.85; on Adenosine receptor A1 it was 6.68. The pIC50 against Adenosine receptor A2b (cho) is below 6.00.

For `Cn1cc2c(nc(NC(=O)Nc3ccc4ccccc4n3)n3nc(-c4ccco4)nc23)n1`, the negative-log Ki (pKi) at Adenosine receptor A3 was 6.96; at Adenosine receptor A2a, 6.09; on Adenosine receptor A1, below 6.00. Moreover, the values for the inhibition in assay [1] and in assay [2] were 17% and 12%, respectively. Further, the pIC50 at Adenosine receptor A2b was below 6.00. Also, the values for the Ratio Ki in assay [3] and in assay [4] were 7.3 and above 9, respectively.

For the molecule `Cn1cc2c(nc(NC(=O)Nc3cc[n+]([O-])cc3)n3nc(-c4ccco4)nc23)n1`, the pKi was 7.68 at Adenosine receptor A3, 6.82 at Adenosine receptor A2a and below 6.00 at Adenosine receptor A1. For the same molecule, the inhibition in assay [1] worked out at 12%; in assay [2], 35%. The molecule also had a pIC50 at Adenosine receptor A2b below 6.00. The Ratio Ki was 7.3 in assay [3] and above 47 in assay [4].

In the case of `Cn1cc2c(nc(NC(=O)Nc3cccc[n+]3[O-])n3nc(-c4ccco4)nc23)n1`, the figures for the pKi on Adenosine receptor A3, at Adenosine receptor A2a and on Adenosine receptor A1 were 8.46, 6.96 and 6.10, respectively. This molecule gave a negative-log IC50 (pIC50) on Adenosine receptor A2b of 6.49. Also, the values for the Ratio Ki in assay [3] and in assay [4] were 31 and 228, respectively.

As to `Cn1cc2c(nc(NC(=O)Nc3ccc[n+]([O-])c3)n3nc(-c4ccco4)nc23)n1`, the negative-log Ki (pKi) at Adenosine receptor A3 is 8.00; at Adenosine receptor A2a, 7.12; on Adenosine receptor A1, 6.26. For the same molecule, the negative-log IC50 (pIC50) against Adenosine receptor A2b is 6.59. The Ratio Ki in assay [3] is 7.5; in assay [4], 55.

For `Cn1cc2c(nc(NC(=O)Nc3cc4ccccc4o3)n3nc(-c4ccco4)nc23)n1`, the figures for the pKi at Adenosine receptor A3, on Adenosine receptor A2a and at Adenosine receptor A1 were 7.92, 7.22 and below 6.00, respectively. Moreover, the inhibition in assay [2] stood at 22%. This molecule also had a pIC50 on Adenosine receptor A2b of 6.60. The Ratio Ki was 5 in assay [3] and above 83 in assay [4].

As to `Cn1cc2c(nc(NC(=O)Nc3cccnc3)n3nc(-c4ccco4)nc23)n1` [listing 1 of 3 here], the figures for the pKi at Adenosine receptor A3, on Adenosine receptor A2a and at Adenosine receptor A1 were 9.26, 6.81 and 6.61, respectively. On Adenosine receptor A2b, the pIC50 is below 6.00.

On to `Cn1cc2c(nc(NC(=O)Nc3ccccn3)n3nc(-c4ccco4)nc23)n1` [listing 2 of 3 here], for which the inhibition in assay [1] is 20% and 16%. Moreover, the Ratio Ki in assay [3] is 360 and 400; in assay [4] it was 530 and 600.

Regarding `Cn1cc2c(nc(NC(=O)Nc3ccoc3)n3nc(-c4ccco4)nc23)n1`, the negative-log Ki (pKi) at Adenosine receptor A3 is 7.96; on Adenosine receptor A2a, 6.40; at Adenosine receptor A1, below 6.00. Also, the results for the inhibition in assay [1] and in assay [2] were 4% and 20%, respectively. The same molecule showed a negative-log IC50 (pIC50) against Adenosine receptor A2b below 6.00. For the same molecule, the values for the Ratio Ki in assay [3] and in assay [4] were 36 and above 90, respectively.

For the molecule `Cn1cc2c(nc(NC(=O)Nc3ccco3)n3nc(-c4ccco4)nc23)n1`, the negative logarithm of the Ki (pKi) was 7.80 at Adenosine receptor A3, 6.46 on Adenosine receptor A2a and below 6.00 at Adenosine receptor A1. For the same molecule, the results for the inhibition in assay [1] and in assay [2] were 8% and 25%, respectively. The negative-log IC50 (pIC50) against Adenosine receptor A2b is below 6.00. For the same molecule, the Ratio Ki in assay [3] is 22; in assay [4], above 62.5.

Take `Cn1cc2c(nc(NC(=O)Nc3cccc[n+]3C)n3nc(-c4ccco4)nc23)n1`: the pKi at Adenosine receptor A3 is 8.89; on Adenosine receptor A2a, 7.19; on Adenosine receptor A1 it was 6.40. Moreover, the pIC50 on Adenosine receptor A2b is 6.55. Moreover, the Ratio Ki in assay [3] was 49; in assay [4], 307.

In the case of `Cn1cc2c(nc(NC(=O)Nc3ccc[n+](C)c3)n3nc(-c4ccco4)nc23)n1`, the values for the negative logarithm of the Ki (pKi) on Adenosine receptor A3, on Adenosine receptor A2a and on Adenosine receptor A1 were 8.28, 7.38 and 6.48, respectively. Moreover, at Adenosine receptor A2b, the pIC50 is 6.61. Besides, the Ratio Ki in assay [3] came to 8; in assay [4], 62.

Regarding `Cn1cc2c(nc(NC(=O)Nc3ccncc3)n3nc(-c4ccco4)nc23)n1` [listing 1 of 3 here], the negative logarithm of the Ki (pKi) is 6.96 on Adenosine receptor A2a and 6.45 on Adenosine receptor A1. The molecule also showed a pIC50 against Adenosine receptor A2b below 6.00.

For `Cc1ccc(NC(=O)Nc2nc3nn(C)cc3c3nc(-c4ccco4)nn23)s1`, the pKi at Adenosine receptor A3 is 8.00; at Adenosine receptor A2a, 6.04; on Adenosine receptor A1, below 6.00. For the same molecule, the inhibition in assay [1] was found to be 20%; in assay [2], 10%. Besides, the pIC50 against Adenosine receptor A2b was below 6.00. Also, the Ratio Ki in assay [3] is 92; in assay [4], above 100.

`Cn1cc2c(nc(NC(=O)Nc3cc[n+](C)cc3)n3nc(-c4ccco4)nc23)n1`: the pKi on Adenosine receptor A3 is 7.55; at Adenosine receptor A2a, 6.55; on Adenosine receptor A1 it was below 6.00. The values for the inhibition in assay [1] and in assay [2] were 6% and 20%, respectively. On Adenosine receptor A2b, this molecule had a negative logarithm of the IC50 (pIC50) below 6.00. The Ratio Ki in assay [3] is 10; in assay [4], above 36.

On to `Cn1cc2c(nc(NC(=O)Nc3ccccn3)n3nc(-c4ccco4)nc23)n1` [listing 3 of 3 here], for which the pKi was 9.30 on Adenosine receptor A3, 6.74 at Adenosine receptor A2a and 6.58 at Adenosine receptor A1. Moreover, the negative logarithm of the IC50 (pIC50) on Adenosine receptor A2b was below 6.00.

Turning to `Cn1cc2c(nc(NC(=O)Nc3ccncc3)n3nc(-c4ccco4)nc23)n1` [listing 2 of 3 here], the inhibition in assay [1] was 12% and 20%.

`Cn1cc2c(nc(NC(=O)Nc3cccnc3)n3nc(-c4ccco4)nc23)n1` [listing 2 of 3 here]: the inhibition in assay [1] is 18% and 24%. Besides, the Ratio Ki in assay [3] is 281 and 284; in assay [4] it was 445 and 522.

Regarding `Cn1cc2c(nc(NC(=O)Nc3ccncc3)n3nc(-c4ccco4)nc23)n1` [listing 3 of 3 here], the pKi at Adenosine receptor A2a was 7.19; at Adenosine receptor A1 it was 6.59. Further, the pIC50 at Adenosine receptor A2b (cho) is below 6.00.

Turning to `Cn1cc2c(nc(NC(=O)Nc3cccnc3)n3nc(-c4ccco4)nc23)n1` [listing 3 of 3 here], the pKi at Adenosine receptor A3 was 9.36; at Adenosine receptor A2a, 6.90; on Adenosine receptor A1 it was 6.64. Further, the negative-log IC50 (pIC50) at Adenosine receptor A2b (cho) is below 6.00.

One may read the pKi as the Ki on a negative log10 scale, so that one unit is a factor of ten. Read a high pKi as a low Ki. Usually inhibition stands for the change of the read-out against control, counted positive when it falls. The low end stands for a response near the control, the high end for a response far below the control. Broadly, the pIC50 is the IC50 on a negative log10 scale, so that one unit is a factor of ten.
